The values that follow come from ChEMBL document CHEMBL1135686, “Binding model for nonpeptide antagonists of alpha(v)beta(3) integrin” (J Med Chem, 2002).

This assay addresses Integrin alpha-V/beta-3 (Homo sapiens, UniProt P05106+P06756). In words: Inhibition of Vitronectin receptor, integrin alphaV-beta3 expressed in HEK 293 cells. The format is cell-based, HEK293. A digest of the protocol: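 Human recombinant αvβ3 was purified from HEK 293 cells overexpressing it, following a placental αvβ3 purification method, and captured on lyophilized wheat germ agglutinin SPA beads. Values are reported as IC50.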

Chain of Integrin alpha-V/beta-3 (P05106 27-788 limits assumed): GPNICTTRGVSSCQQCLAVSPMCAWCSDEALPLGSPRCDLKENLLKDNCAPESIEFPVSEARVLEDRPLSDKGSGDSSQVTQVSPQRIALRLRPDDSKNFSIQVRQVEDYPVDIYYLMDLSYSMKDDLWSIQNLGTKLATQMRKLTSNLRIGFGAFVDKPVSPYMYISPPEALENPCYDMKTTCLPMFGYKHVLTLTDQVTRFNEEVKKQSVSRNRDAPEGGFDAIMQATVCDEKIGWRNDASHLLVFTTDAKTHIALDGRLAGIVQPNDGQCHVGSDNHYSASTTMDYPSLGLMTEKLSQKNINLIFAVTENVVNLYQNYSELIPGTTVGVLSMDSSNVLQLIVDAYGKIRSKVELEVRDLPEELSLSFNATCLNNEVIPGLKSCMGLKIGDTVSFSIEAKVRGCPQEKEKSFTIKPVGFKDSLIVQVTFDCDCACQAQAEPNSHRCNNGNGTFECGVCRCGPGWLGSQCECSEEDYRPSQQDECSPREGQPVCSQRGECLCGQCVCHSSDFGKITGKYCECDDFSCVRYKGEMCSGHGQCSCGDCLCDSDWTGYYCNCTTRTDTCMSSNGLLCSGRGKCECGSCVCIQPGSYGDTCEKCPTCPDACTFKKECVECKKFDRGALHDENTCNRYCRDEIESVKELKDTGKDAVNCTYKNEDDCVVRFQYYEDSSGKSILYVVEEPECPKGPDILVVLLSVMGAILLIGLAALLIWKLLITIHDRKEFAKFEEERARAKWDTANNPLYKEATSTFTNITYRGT
Chain of Integrin alpha-V/beta-3 (P06756 31-889 limits assumed): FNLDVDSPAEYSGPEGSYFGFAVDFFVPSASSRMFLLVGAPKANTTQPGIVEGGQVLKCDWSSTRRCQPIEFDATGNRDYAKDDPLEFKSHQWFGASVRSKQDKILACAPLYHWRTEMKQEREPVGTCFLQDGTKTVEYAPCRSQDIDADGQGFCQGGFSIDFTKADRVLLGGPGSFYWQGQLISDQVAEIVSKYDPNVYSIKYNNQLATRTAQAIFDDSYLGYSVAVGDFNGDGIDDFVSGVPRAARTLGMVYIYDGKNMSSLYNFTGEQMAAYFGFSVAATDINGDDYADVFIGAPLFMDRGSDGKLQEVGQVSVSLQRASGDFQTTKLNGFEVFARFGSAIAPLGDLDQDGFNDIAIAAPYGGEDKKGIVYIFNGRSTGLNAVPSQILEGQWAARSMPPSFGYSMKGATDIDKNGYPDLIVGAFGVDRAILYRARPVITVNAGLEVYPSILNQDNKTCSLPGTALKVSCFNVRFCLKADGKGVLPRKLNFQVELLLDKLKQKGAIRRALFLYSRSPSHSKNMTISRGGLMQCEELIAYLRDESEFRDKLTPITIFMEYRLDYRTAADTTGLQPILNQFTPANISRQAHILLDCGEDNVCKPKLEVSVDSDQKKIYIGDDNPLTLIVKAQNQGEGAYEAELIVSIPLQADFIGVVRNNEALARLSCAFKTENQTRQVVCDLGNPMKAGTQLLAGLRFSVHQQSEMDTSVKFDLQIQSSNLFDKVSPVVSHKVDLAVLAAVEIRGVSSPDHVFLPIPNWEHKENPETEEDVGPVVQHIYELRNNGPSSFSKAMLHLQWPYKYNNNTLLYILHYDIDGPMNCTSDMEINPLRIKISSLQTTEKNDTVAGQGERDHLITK
Chain of Integrin alpha-V/beta-3 (P06756 891-1048 limits assumed): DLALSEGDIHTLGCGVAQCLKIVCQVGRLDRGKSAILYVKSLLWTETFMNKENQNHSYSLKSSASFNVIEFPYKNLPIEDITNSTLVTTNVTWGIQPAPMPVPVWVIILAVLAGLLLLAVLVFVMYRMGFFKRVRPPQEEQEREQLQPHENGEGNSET

Consider `O=C(O)C[C@H](NC(=O)CNC(=O)CCCc1ccc2c(n1)NCCC2)c1cccnc1`, for which half-maximal inhibition (IC50) required 8.8 nM.
As for `O=C(NC[C@H](NS(=O)(=O)c1ccccc1)C(=O)O)c1ccc(OCCC2CCNCC2)cc1`, the IC50 was over 1000 nM.
The same measure for `CNc1cccc(CCOc2ccc3c(c2)CN(CC(F)(F)F)C(=O)[C@H](CC(=O)O)C3)n1`: 0.15 nM; for `O=C(O)C[C@H](NC(=O)CN1CCC(CCc2ccc3c(n2)NCCC3)C1=O)c1cccnc1` (stereo not given in full): 0.35 nM; for `O=C(O)C[C@H](NC(=O)CN1CCC(CCc2ccc3c(n2)NCCC3)C1=O)c1cnc2ccccc2c1` (stereo not given in full): 0.04 nM.

For orientation: IC50 means the midpoint of a concentration-inhibition curve. Low values mean greater potency in that assay, high ones weaker potency in that assay.
